Results on 40 compounds are retold here after ChEMBL document CHEMBL1154095, “Separation of alpha-glucosidase-inhibitory and liver X receptor-antagonistic activities of phenethylphenyl phthalimide analogs and generation of LXRalpha-selective antagonists” (Bioorg Med Chem, 2009).

The target in experiment [1] is T1, Oxysterols receptor LXR-alpha (Homo sapiens, UniProt Q13133).
T1 sequence (Q13133 whole entry): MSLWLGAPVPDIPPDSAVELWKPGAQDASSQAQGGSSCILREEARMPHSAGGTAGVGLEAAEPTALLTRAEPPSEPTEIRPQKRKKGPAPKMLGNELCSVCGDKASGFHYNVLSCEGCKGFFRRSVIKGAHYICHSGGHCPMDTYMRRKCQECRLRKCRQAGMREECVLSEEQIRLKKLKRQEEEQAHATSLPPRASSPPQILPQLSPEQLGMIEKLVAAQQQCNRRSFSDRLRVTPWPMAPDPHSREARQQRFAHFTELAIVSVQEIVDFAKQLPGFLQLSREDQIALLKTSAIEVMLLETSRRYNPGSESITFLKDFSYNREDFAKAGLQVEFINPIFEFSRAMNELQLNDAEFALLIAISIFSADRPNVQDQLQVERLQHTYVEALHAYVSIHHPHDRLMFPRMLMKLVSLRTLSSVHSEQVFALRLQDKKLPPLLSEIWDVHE
Nature of the experiment: Antagonist activity at human LXRalpha expressed in HEK293 cells assessed as inhibition of beta-galactosidase activity by luciferase reporter gene assay. Format: functional, cell-based.

The target in experiment [2] is T2, Oxysterols receptor LXR-beta (Homo sapiens, UniProt P55055).
T2 sequence (P55055 whole entry): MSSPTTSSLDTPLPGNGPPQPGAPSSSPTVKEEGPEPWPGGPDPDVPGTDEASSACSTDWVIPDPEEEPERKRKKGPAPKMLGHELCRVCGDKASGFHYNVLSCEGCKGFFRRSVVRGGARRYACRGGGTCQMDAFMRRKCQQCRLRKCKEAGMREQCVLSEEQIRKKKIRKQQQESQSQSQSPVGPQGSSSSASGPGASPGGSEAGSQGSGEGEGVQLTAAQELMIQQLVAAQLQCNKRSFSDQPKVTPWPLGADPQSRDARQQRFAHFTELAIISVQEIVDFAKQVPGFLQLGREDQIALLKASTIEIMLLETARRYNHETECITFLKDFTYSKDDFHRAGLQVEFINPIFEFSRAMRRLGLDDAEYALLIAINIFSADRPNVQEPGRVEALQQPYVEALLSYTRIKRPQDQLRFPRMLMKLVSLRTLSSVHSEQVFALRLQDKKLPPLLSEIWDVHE
Nature of the experiment: Antagonist activity at human LXRbeta expressed in HEK293 cells assessed as inhibition of beta-galactosidase activity by luciferase reporter gene assay. Type of experiment: functional, cell-based. Background: In a reporter assay the amount or activity of a reporter protein is the signal.

Experiment [3] can be described thus: Inhibition of Saccharomyces sp. alpha-glucosidase assessed as p-nitrophenol release. Summed up:
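Yeast alpha-glucosidase at 0.2 mU/mL in 10 mM phosphate buffer pH 7.0 was preincubated with compound (1% v/v DMSO final) for 10 min at 37 °C. pNPG substrate (final 0.2 mM) was then added and incubated 10 min at 37 °C. The reaction was basified with Na2CO3, and released p-nitrophenol was read at A405. Triplicates, repeated at least twice, normalized averages, IC50.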

For the next experiment, the system named is Saccharomyces sp. The experiment in a line: Inhibition of Saccharomyces sp. alpha-glucosidase by non-competitive Lineweaver-Burke analysis.
Experiment [4] deals with Liver X receptor (LXR alpha AND LXR beta) (Homo sapiens) (UniProt Q13133+P55055). Nature of the experiment: Selectivity ratio of IC50 for human LXRbeta over IC50 for human LXRalpha. Format: protein assay.

Active and inactive are the calls of the source. The rule behind the calls is not given here.

In general, IC50 refers to the concentration at which inhibition is half-maximal. Turning to `O=C1c2ccccc2C(=O)N1c1ccccc1CCc1ccc(O)c(O)c1`, the values for the IC50 in experiment [1], in experiment [2] and in experiment [3] were 9.8 µM, greater than 30 µM and greater than 100 µM, respectively.
Turning to `COc1cccc(CCc2cccc(N3C(=O)c4c(Cl)c(Cl)c(Cl)c(Cl)c4C3=O)c2)c1`, the IC50 in experiment [1] is 4.2 µM; in experiment [2], greater than 30 µM; in experiment [3], 69 µM.
For `O=C1c2ccccc2C(=O)N1c1ccc(CCc2ccc(O)c(O)c2)cc1`, the IC50 in experiment [1] is 1.7 µM; in experiment [2] it was greater than 3 µM; in experiment [3], greater than 100 µM.
For the compound `O=C1c2ccccc2C(=O)N1c1ccc(CCc2ccc(O)cc2)cc1`, the results for the IC50 in experiment [1], in experiment [2] and in experiment [3] were 2.9 µM, greater than 30 µM and greater than 100 µM, respectively.
Take `O=C1c2c(Cl)c(Cl)c(Cl)c(Cl)c2C(=O)N1c1ccc(CCc2cccc(O)c2)cc1`: the IC50 was 3.9 µM in experiment [1], greater than 30 µM in experiment [2] and 21 µM in experiment [3].
`COc1cccc(CCc2ccc(N3C(=O)c4ccccc4C3=O)cc2)c1`: the figures for the IC50 in experiment [1], in experiment [2] and in experiment [3] were 2.4 µM, 3.5 µM and greater than 100 µM, respectively.
As to `COc1ccc(CCc2ccc(N3C(=O)c4c(Cl)c(Cl)c(Cl)c(Cl)c4C3=O)cc2)cc1`, the IC50 in experiment [1] is 8.8 µM; in experiment [2], greater than 30 µM; in experiment [3], greater than 100 µM.
For `COc1ccc(CCc2ccc(N3C(=O)c4c(Cl)c(Cl)c(Cl)c(Cl)c4C3=O)cc2)cc1OC`, the figures for the IC50 in experiment [1], in experiment [2] and in experiment [3] were greater than 30 µM, greater than 30 µM and 18 µM, respectively. Further, in the experiment with Saccharomyces sp., the outcome was Active.
Take `O=C1c2ccccc2C(=O)N1c1ccc(CCc2ccccc2)cc1`: the IC50 in experiment [3] is greater than 100 µM.
`O=C1c2c(Cl)c(Cl)c(Cl)c(Cl)c2C(=O)N1c1cccc(/C=C/c2ccccc2)c1`: the results for the half-maximal inhibitory concentration (IC50) in experiment [1], in experiment [2] and in experiment [3] were greater than 30 µM, greater than 30 µM and 31 µM, respectively.
For the compound `COc1ccc(CCc2cccc(N3C(=O)c4ccccc4C3=O)c2)cc1OC`, the results for the IC50 in experiment [1], in experiment [2] and in experiment [3] were greater than 30 µM, greater than 30 µM and greater than 100 µM, respectively.
In the case of `O=C1c2c(Cl)c(Cl)c(Cl)c(Cl)c2C(=O)N1c1ccc(CCc2ccc(O)c(O)c2)cc1`, the IC50 in experiment [1] is 5.1 µM; in experiment [2] it was greater than 30 µM; in experiment [3] it was greater than 100 µM.
As for `O=C1c2c(Cl)c(Cl)c(Cl)c(Cl)c2C(=O)N1c1ccccc1CCc1ccccc1`, the values for the IC50 in experiment [1], in experiment [2] and in experiment [3] were greater than 3 µM, greater than 3 µM and greater than 100 µM, respectively.
Turning to `O=C1c2c(Cl)c(Cl)c(Cl)c(Cl)c2C(=O)N1c1cccc(CCc2ccc(O)c(O)c2)c1`, the IC50 in experiment [1] came to 6.3 µM; in experiment [2], 21 µM; in experiment [3], 23 µM.
For the compound `COc1ccc(CCc2ccccc2N2C(=O)c3ccccc3C2=O)cc1OC`, in experiment [3], the IC50 was greater than 100 µM.
As for `O=C1c2c(Cl)c(Cl)c(Cl)c(Cl)c2C(=O)N1c1ccc(CCc2ccccc2)cc1`, the IC50 was greater than 30 µM in experiment [1], greater than 30 µM in experiment [2] and 17 µM in experiment [3].
As for `O=C1c2ccccc2C(=O)N1c1ccc(/C=C/c2ccccc2)cc1`, the IC50 is greater than 30 µM in experiment [1], greater than 30 µM in experiment [2] and 90 µM in experiment [3].
On to `O=C1c2c(Cl)c(Cl)c(Cl)c(Cl)c2C(=O)N1c1cccc(CCc2cccc(O)c2)c1`, for which the values for the half-inhibitory concentration (IC50) in experiment [1], in experiment [2] and in experiment [3] were 2.6 µM, greater than 30 µM and 50 µM, respectively.
As to `c1cc2cc(c1)Oc1ccc(cc1)CCc1ccccc1-c1ccc(cc1)CC2`, the Selectivity ratio in experiment [4] worked out at 11.
Turning to `O=C1c2ccccc2C(=O)N1c1ccc(CCc2cccc(O)c2)cc1`, the IC50 in experiment [1] was 7.5 µM; in experiment [2], greater than 30 µM; in experiment [3] it was greater than 100 µM.
Taken in the same sequence, the figures for `COc1ccc(/C=C/c2ccc(N3C(=O)c4ccccc4C3=O)cc2)cc1OC` were 3.8 µM, greater than 30 µM and greater than 100 µM.
Taken in the same sequence, the figures for `O=C1c2ccccc2C(=O)N1c1ccc(/C=C/c2ccc(O)c(O)c2)cc1` were 1.6 µM, greater than 1 µM and greater than 100 µM.
For `O=C1c2ccccc2C(=O)N1c1cccc(CCc2ccc(O)c(O)c2)c1`, the IC50 in experiment [1] was found to be 6.1 µM; in experiment [2] it was 7.6 µM; in experiment [3] it was 38 µM.
As to `COc1ccc(CCc2ccc(N3C(=O)c4ccccc4C3=O)cc2)cc1`, the Selectivity Index in experiment [4] was greater than 150. Besides, the IC50 is 0.2 µM in experiment [1], greater than 30 µM in experiment [2] and greater than 100 µM in experiment [3].
Consider `O=C1c2c(Cl)c(Cl)c(Cl)c(Cl)c2C(=O)N1c1ccccc1CCc1ccc(O)c(O)c1`, for which the IC50 in experiment [1] was determined as 15 µM; in experiment [2], 17 µM; in experiment [3] it was 20 µM.
Regarding `O=C1c2c(Cl)c(Cl)c(Cl)c(Cl)c2C(=O)N1c1cccc(CCc2ccccc2)c1`, the IC50 in experiment [1] was greater than 30 µM; in experiment [2] it was greater than 30 µM; in experiment [3], greater than 100 µM.
For `O=C1c2c(Cl)c(Cl)c(Cl)c(Cl)c2C(=O)N1c1ccc(/C=C/c2ccc(O)c(O)c2)cc1`, the results for the IC50 in experiment [1], in experiment [2] and in experiment [3] were 2.7 µM, greater than 30 µM and greater than 100 µM, respectively.
Take `O=C1c2c(Cl)c(Cl)c(Cl)c(Cl)c2C(=O)N1c1cccc(CCc2ccc(O)cc2)c1`: the IC50 is 3.7 µM in experiment [1], greater than 30 µM in experiment [2] and greater than 100 µM in experiment [3].
For `O=C1c2c(Cl)c(Cl)c(Cl)c(Cl)c2C(=O)N1c1cccc(/C=C/c2ccc(O)c(O)c2)c1`, the concentration for half-maximal inhibition (IC50) in experiment [1] was 6.6 µM; in experiment [2], greater than 30 µM; in experiment [3] it was 13 µM.
The like results for `COc1ccc(CCc2cccc(N3C(=O)c4c(Cl)c(Cl)c(Cl)c(Cl)c4C3=O)c2)cc1OC` were, in that order, greater than 30 µM, greater than 30 µM and 83 µM.
Turning to `O=C1c2c(Cl)c(Cl)c(Cl)c(Cl)c2C(=O)N1c1ccc(CCc2ccc(O)cc2)cc1`, the IC50 in experiment [1] was greater than 30 µM; in experiment [2], greater than 30 µM; in experiment [3], 23 µM.
`COc1cccc(CCc2ccc(N3C(=O)c4c(Cl)c(Cl)c(Cl)c(Cl)c4C3=O)cc2)c1`: the IC50 in experiment [1] was 6.9 µM; in experiment [2], greater than 30 µM; in experiment [3], 65 µM.
`O=C1c2ccccc2C(=O)N1c1cccc(CCc2ccccc2)c1`: in experiment [3], the IC50 is greater than 100 µM.
With `O=C1c2c(Cl)c(Cl)c(Cl)c(Cl)c2C(=O)N1c1ccc(/C=C/c2ccccc2)cc1`, the figures for the IC50 in experiment [1], in experiment [2] and in experiment [3] were greater than 30 µM, greater than 30 µM and 21 µM, respectively.
In the case of `COc1ccc(CCc2ccccc2N2C(=O)c3c(Cl)c(Cl)c(Cl)c(Cl)c3C2=O)cc1OC`, the IC50 was 6.1 µM in experiment [1], 7.7 µM in experiment [2] and greater than 100 µM in experiment [3].
Take `COc1ccc(CCc2ccc(N3C(=O)c4ccccc4C3=O)cc2)cc1OC`: the values for the IC50 in experiment [1], in experiment [2] and in experiment [3] were 4.8 µM, 4.3 µM and greater than 100 µM, respectively.
As for `COc1ccc(/C=C/c2ccc(N3C(=O)c4c(Cl)c(Cl)c(Cl)c(Cl)c4C3=O)cc2)cc1OC`, the IC50 was greater than 20 µM in experiment [1], 14 µM in experiment [2] and 40 µM in experiment [3].
Taken in the same sequence, the figures for `COc1ccc(/C=C/c2cccc(N3C(=O)c4c(Cl)c(Cl)c(Cl)c(Cl)c4C3=O)c2)cc1OC` were greater than 30 µM, greater than 30 µM and 27 µM.
As for `COc1ccc(CCc2cccc(N3C(=O)c4c(Cl)c(Cl)c(Cl)c(Cl)c4C3=O)c2)cc1`, the IC50 in experiment [1] was 5.5 µM; in experiment [2], greater than 30 µM; in experiment [3], 49 µM.
In the case of `O=C1c2ccccc2C(=O)N1c1ccccc1CCc1ccccc1`, in experiment [3], the IC50 is 16.2 µM.
